Measured values taken from ChEMBL document CHEMBL1154807, “Synthesis and antibacterial activity of novel 3-O-carbamoyl derivatives of clarithromycin and 11,12-cyclic carbonate azithromycin” (2010).
Values after ≈ are worked out from the molar mass of the structure shown.

Columns and labels:
Assay type in all cases: functional
Staphylococcus aureus = assay: Antibacterial activity against erythromycin-susceptible Staphylococcus aureus ATCC 25923 by standard dilution assay
Streptococcus pneumoniae [1] = assay: Antibacterial activity against erythromycin-resistant Streptococcus pneumoniae A22072 by standard dilution assay
Summary of the method: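 Readout is minimal inhibitory concentration (MIC). The strain carries mef-encoded erythromycin resistance. It was tested within a six-strain Gram-positive panel alongside clarithromycin and azithromycin references.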

Streptococcus pneumoniae [2] = assay: Antibacterial activity against erythromycin-susceptible Streptococcus pneumoniae ATCC 49619 by standard dilution assay
Summary of the method: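 MIC read-out, determined against a panel of six Gram-positive strains: three erythromycin-susceptible and three erythromycin-resistant S. pneumoniae (erm, mef, or erm plus mef). Clarithromycin and azithromycin were run alongside as reference macrolides.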

Streptococcus pneumoniae [3] = assay: Antibacterial activity against erythromycin-resistant Streptococcus pneumoniae AB11 by standard dilution assay
Summary of the method: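 Readout is minimal inhibitory concentration (MIC). The strain carries both erm- and mef-encoded erythromycin resistance. It was tested within a six-strain Gram-positive panel alongside clarithromycin and azithromycin references.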

Streptococcus pyogenes = assay: Antibacterial activity against erythromycin-susceptible Streptococcus pyogenes by standard dilution assay
Streptococcus pneumoniae [4] = assay: Antibacterial activity against erythromycin-resistant Streptococcus pneumoniae B1 by standard dilution assay
Summary of the method: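 Readout is minimal inhibitory concentration (MIC). Erythromycin resistance in this strain is erm-encoded. It was tested within a six-strain Gram-positive panel alongside clarithromycin and azithromycin references.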

Row | SMILES | MIC (Staphylococcus aureus) | MIC (Streptococcus pneumoniae [1]) | MIC (Streptococcus pneumoniae [2]) | MIC (Streptococcus pneumoniae [3]) | MIC (Streptococcus pyogenes) | MIC (Streptococcus pneumoniae [4])
1 | CC[C@H]1OC(=O)[C@H](C)[C@@H](OC(=O)NCCc2ccccc2Cl)[C@H](C)[C@@H](O[C@@H]2O[C@H](C)C[C@H](N(C)C)[C@H]2O)[C@](C)(O)C[C@@H](C)CN(C)[C@H](C)[C@H]2OC(=O)O[C@@]21C | 32 µg/mL (≈ 40.1 µM) | 16 µg/mL (≈ 20 µM) | 4 µg/mL (≈ 5.01 µM) | 8 µg/mL (≈ 10 µM) | 8 µg/mL (≈ 10 µM) | 32 µg/mL (≈ 40.1 µM)
2 | CC[C@H]1OC(=O)[C@H](C)[C@@H](OC(=O)NCc2ccccc2)[C@H](C)[C@@H](O[C@@H]2O[C@H](C)C[C@H](N(C)C)[C@H]2O)[C@](C)(O)C[C@@H](C)CN(C)[C@H](C)[C@H]2OC(=O)O[C@@]21C | 64 µg/mL (≈ 85.3 µM) | 128 µg/mL (≈ 171 µM) | 16 µg/mL (≈ 21.3 µM) | 64 µg/mL (≈ 85.3 µM) | 32 µg/mL (≈ 42.7 µM) | 64 µg/mL (≈ 85.3 µM)
3 | CC[C@H]1OC(=O)[C@H](C)[C@@H](OC(=O)NCCc2ccccc2)[C@H](C)[C@@H](O[C@@H]2O[C@H](C)C[C@H](N(C)C)[C@H]2O)[C@](C)(O)C[C@@H](C)CN(C)[C@H](C)[C@H]2OC(=O)O[C@@]21C | 64 µg/mL (≈ 83.8 µM) | 64 µg/mL (≈ 83.8 µM) | 4 µg/mL (≈ 5.24 µM) | 32 µg/mL (≈ 41.9 µM) | 8 µg/mL (≈ 10.5 µM) | 64 µg/mL (≈ 83.8 µM)
4 | CCCCNC(=O)O[C@H]1[C@H](C)[C@@H](O[C@@H]2O[C@H](C)C[C@H](N(C)C)[C@H]2O)[C@](C)(O)C[C@@H](C)CN(C)[C@H](C)[C@H]2OC(=O)O[C@]2(C)[C@@H](CC)OC(=O)[C@@H]1C | 64 µg/mL (≈ 89.4 µM) | 128 µg/mL (≈ 179 µM) | 8 µg/mL (≈ 11.2 µM) | 32 µg/mL (≈ 44.7 µM) | 8 µg/mL (≈ 11.2 µM) | 64 µg/mL (≈ 89.4 µM)
5 | CCCCCNC(=O)O[C@H]1[C@H](C)[C@@H](O[C@@H]2O[C@H](C)C[C@H](N(C)C)[C@H]2O)[C@](C)(O)C[C@@H](C)CN(C)[C@H](C)[C@H]2OC(=O)O[C@]2(C)[C@@H](CC)OC(=O)[C@@H]1C | 64 µg/mL (≈ 87.7 µM) | 64 µg/mL (≈ 87.7 µM) | 4 µg/mL (≈ 5.48 µM) | 32 µg/mL (≈ 43.8 µM) | 16 µg/mL (≈ 21.9 µM) | 32 µg/mL (≈ 43.8 µM)
6 | CC[C@H]1OC(=O)[C@H](C)[C@@H](O)[C@H](C)[C@@H](O[C@@H]2O[C@H](C)C[C@H](N(C)C)[C@H]2OC(C)=O)[C@](C)(O)C[C@@H](C)CN(C)[C@H](C)[C@@H](O)[C@]1(C)O | 128 µg/mL (≈ 202 µM) | 128 µg/mL (≈ 202 µM) | 128 µg/mL (≈ 202 µM) | 256 µg/mL (≈ 405 µM) | 128 µg/mL (≈ 202 µM) | 128 µg/mL (≈ 202 µM)
7 | CC[C@H]1OC(=O)[C@H](C)[C@@H](O)[C@H](C)[C@@H](O[C@@H]2O[C@H](C)C[C@H](N(C)C)[C@H]2OC(C)=O)[C@@](C)(OC)C[C@@H](C)C(=O)[C@H](C)[C@@H](O)[C@]1(C)O | 128 µg/mL (≈ 203 µM) | 128 µg/mL (≈ 203 µM) | 128 µg/mL (≈ 203 µM) | 256 µg/mL (≈ 405 µM) | 128 µg/mL (≈ 203 µM) | 128 µg/mL (≈ 203 µM)
8 | CC[C@H]1OC(=O)[C@H](C)[C@@H](OC(=O)NCc2ccc(OC)cc2)[C@H](C)[C@@H](O[C@@H]2O[C@H](C)C[C@H](N(C)C)[C@H]2O)[C@](C)(O)C[C@@H](C)CN(C)[C@H](C)[C@H]2OC(=O)O[C@@]21C | 128 µg/mL (≈ 164 µM) | 128 µg/mL (≈ 164 µM) | 8 µg/mL (≈ 10.3 µM) | 64 µg/mL (≈ 82.1 µM) | 16 µg/mL (≈ 20.5 µM) | 64 µg/mL (≈ 82.1 µM)
9 | CC[C@H]1OC(=O)[C@H](C)[C@@H](OC(=O)NCc2ccc(F)cc2)[C@H](C)[C@@H](O[C@@H]2O[C@H](C)C[C@H](N(C)C)[C@H]2O)[C@](C)(O)C[C@@H](C)CN(C)[C@H](C)[C@H]2OC(=O)O[C@@]21C | 64 µg/mL (≈ 83.3 µM) | 32 µg/mL (≈ 41.7 µM) | 4 µg/mL (≈ 5.21 µM) | 64 µg/mL (≈ 83.3 µM) | 16 µg/mL (≈ 20.8 µM) | 64 µg/mL (≈ 83.3 µM)
10 | CC[C@H]1OC(=O)[C@H](C)[C@@H](O[C@H]2C[C@@](C)(OC)[C@@H](O)[C@H](C)O2)[C@H](C)[C@@H](O[C@@H]2O[C@H](C)C[C@H](N(C)C)[C@H]2O)[C@](C)(O)C[C@@H](C)CN(C)[C@H](C)[C@@H](O)[C@]1(C)O [AZITHROMYCIN] | 0.25 µg/mL (≈ 0.334 µM) | 4 µg/mL (≈ 5.34 µM) | 0.03 µg/mL (≈ 0.0401 µM) | 256 µg/mL (≈ 342 µM) | 0.12 µg/mL (≈ 0.16 µM) | 128 µg/mL (≈ 171 µM)
11 | CC[C@H]1OC(=O)[C@H](C)[C@@H](O[C@H]2C[C@@](C)(OC)[C@@H](O)[C@H](C)O2)[C@H](C)[C@@H](O[C@@H]2O[C@H](C)C[C@H](N(C)C)[C@H]2O)[C@](C)(OC)C[C@@H](C)C(=O)[C@H](C)[C@@H](O)[C@]1(C)O [CLARITHROMYCIN] | 0.12 µg/mL (≈ 0.16 µM) | 4 µg/mL (≈ 5.35 µM) | 0.03 µg/mL (≈ 0.0401 µM) | 128 µg/mL (≈ 171 µM) | 0.12 µg/mL (≈ 0.16 µM) | 64 µg/mL (≈ 85.6 µM)
